The nature of data set [1]: Lipophilicity, log D at pH 7.4 by shake flask method. The conditions noted are these: buffer.
Data set [2] deals with Tyrosine-protein kinase ABL1 (Homo sapiens) (UniProt P00519). In words: Inhibition of recombinant human His-tagged ABL1 expressed in baculovirus expression system at 1 uM relative to control. The gist of the method:
(§1)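 Forty-kinase selectivity panel; each compound tested at a single 1 µM concentration in the presence of 1 mM ATP; result given as percent inhibition.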

The target in data set [3] is Tyrosine-protein kinase BTK (Homo sapiens) (UniProt Q06187). Put plainly: Inhibition of recombinant full length human His-tagged BTK expressed in baculovirus expression system at 1 uM relative to control. Summed up:
as §1

The target in data set [4] is CDK2/Cyclin A2 (Homo sapiens) (UniProt P24941+P20248). Put plainly: Inhibition of recombinant full length human His-tagged CDK2/Cyclin-A expressed in baculovirus expression system at 1 uM relative to control. Summed up:
as §1

The target of data set [5] is T1, Serine/threonine-protein kinase Chk1 (Homo sapiens) (UniProt O14757).
T1 sequence (whole entry): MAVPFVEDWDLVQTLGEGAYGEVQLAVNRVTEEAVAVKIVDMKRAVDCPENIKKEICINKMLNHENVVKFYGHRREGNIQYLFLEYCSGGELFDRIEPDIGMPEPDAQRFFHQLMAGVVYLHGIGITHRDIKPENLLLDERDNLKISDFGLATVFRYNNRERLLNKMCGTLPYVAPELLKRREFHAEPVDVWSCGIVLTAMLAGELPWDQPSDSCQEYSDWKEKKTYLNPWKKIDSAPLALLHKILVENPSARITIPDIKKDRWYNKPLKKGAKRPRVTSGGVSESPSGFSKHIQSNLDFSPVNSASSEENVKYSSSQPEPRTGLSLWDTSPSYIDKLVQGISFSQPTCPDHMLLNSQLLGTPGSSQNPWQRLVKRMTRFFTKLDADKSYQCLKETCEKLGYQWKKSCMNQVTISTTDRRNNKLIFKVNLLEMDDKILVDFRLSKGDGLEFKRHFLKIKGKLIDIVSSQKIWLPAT
Put plainly: Inhibition of recombinant full length human His-tagged CHEK1 expressed in baculovirus expression system at 1 uM relative to control. The gist of the method: as §1

The target of data set [6] is Epidermal growth factor receptor (Homo sapiens) (UniProt P00533). In words: Inhibition of recombinant human GST-tagged EGFR cytoplasmic domain expressed in baculovirus expression system at 1 uM relative to control. The gist of the method:
as §1

In data set [7] the target is Ephrin type-A receptor 2 (Homo sapiens) (UniProt P29317). Put plainly: Inhibition of recombinant human GST-tagged EPHA2 cytoplasmic domain expressed in baculovirus expression system at 1 uM relative to control. The gist of the method: as §1
Data set [8] deals with Glycogen synthase kinase-3 beta (Homo sapiens) (UniProt P49841). Put plainly: Inhibition of recombinant human full length His-tagged GSK3beta expressed in baculovirus expression system at 1 uM relative to control. The gist of the method: as §1
Data set [9] addresses Insulin receptor (Homo sapiens) (UniProt P06213). Put plainly: Inhibition of recombinant human GST-tagged INSR cytoplasmic domain expressed in baculovirus expression system at 1 uM relative to control. Summed up: as §1
Data set [10] addresses Vascular endothelial growth factor receptor 2 (Homo sapiens) (UniProt P35968). Put plainly: Inhibition of recombinant human His-tagged KDR cytoplasmic domain expressed in baculovirus expression system at 1 uM relative to control. Summed up: as §1
Data set [11] deals with Mitogen-activated protein kinase kinase kinase kinase 4 (Homo sapiens) (UniProt O95819). Put plainly: Inhibition of recombinant human GST-tagged MAP4K4 (1 to 328 residues) expressed in baculovirus expression system at 1 uM relative to control. Summed up:
as §1

Data set [12] concerns the target Mitogen-activated protein kinase 1 (Homo sapiens) (UniProt P28482). In words: Inhibition of recombinant full length human GST-tagged MAPK1 expressed in Escherichia coli at 1 uM relative to control. The gist of the method: as §1
The target in data set [13] is Mitogen-activated protein kinase 14 (Homo sapiens) (UniProt Q16539). In words: Inhibition of recombinant full length human GST-tagged MAPK14 expressed in Escherichia coli at 1 uM relative to control. Summed up:
as §1

Data set [14] deals with MAP kinase-activated protein kinase 2 (Homo sapiens) (UniProt P49137). In words: Inhibition of recombinant full length human His-tagged MAPKAPK2 expressed in Escherichia coli at 1 uM relative to control. Summed up:
as §1

The target in data set [15] is Serine/threonine-protein kinase MARK1 (Homo sapiens) (UniProt Q9P0L2). In words: Inhibition of recombinant human full length GST-tagged MARK1 expressed in baculovirus expression system at 1 uM relative to control. The gist of the method:
as §1

Data set [16] deals with Hepatocyte growth factor receptor (Homo sapiens) (UniProt P08581). Put plainly: Inhibition of recombinant human His-tagged c-Met cytoplasmic domain expressed in baculovirus expression system at 1 uM relative to control. Summed up:
as §1

Data set [17] concerns the target Serine/threonine-protein kinase 26 (Homo sapiens) (UniProt Q9P289). Put plainly: Inhibition of recombinant human full length GST-tagged MST4 expressed in baculovirus expression system at 1 uM relative to control. The gist of the method:
as §1

For data set [18], the target named is Serine/threonine-protein kinase pim-2 (Homo sapiens) (UniProt Q9P1W9). Put plainly: Inhibition of recombinant human full length GST-tagged PIM2 expressed in baculovirus expression system at 1 uM relative to control. The gist of the method:
as §1

The target in data set [19] is Rho-associated protein kinase 1 (Homo sapiens) (UniProt Q13464). Put plainly: Inhibition of recombinant human GST-tagged ROCK1 (1 to 535 residues) expressed in baculovirus expression system at 1 uM relative to control. The gist of the method: as §1
Data set [20] has as its target Proto-oncogene tyrosine-protein kinase Src (Homo sapiens) (UniProt P12931). In words: Inhibition of recombinant human full length His-tagged SRC expressed in baculovirus expression system at 1 uM relative to control. Summed up:
as §1

The target of data set [21] is T2, Serine/threonine-protein kinase 3 (Homo sapiens) (UniProt Q13188).
T2 sequence (whole entry): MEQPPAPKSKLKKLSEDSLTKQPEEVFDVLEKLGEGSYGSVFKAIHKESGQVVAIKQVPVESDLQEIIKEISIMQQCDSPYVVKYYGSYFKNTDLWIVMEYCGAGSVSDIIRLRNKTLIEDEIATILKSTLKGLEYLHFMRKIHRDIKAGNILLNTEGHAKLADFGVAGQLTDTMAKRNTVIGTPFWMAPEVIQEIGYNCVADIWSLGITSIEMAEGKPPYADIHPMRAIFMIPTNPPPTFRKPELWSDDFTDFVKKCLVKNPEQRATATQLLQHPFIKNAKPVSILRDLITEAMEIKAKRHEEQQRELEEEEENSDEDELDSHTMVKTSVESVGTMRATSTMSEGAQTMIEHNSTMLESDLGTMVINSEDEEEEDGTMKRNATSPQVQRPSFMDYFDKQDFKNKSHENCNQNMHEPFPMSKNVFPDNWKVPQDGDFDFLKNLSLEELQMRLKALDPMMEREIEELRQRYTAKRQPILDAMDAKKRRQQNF
Put plainly: Inhibition of recombinant human full length GST-tagged STK3 expressed in baculovirus expression system at 1 uM relative to control. Summed up: as §1

Data set [22] concerns the target Serine/threonine-protein kinase PAK 4 (Homo sapiens) (UniProt O96013). In words: Inhibition of recombinant human GST-tagged PAK4 expressed in baculovirus expression system at 1 uM relative to control. The gist of the method: as §1

Sequence of Ephrin type-A receptor 2 (Homo sapiens) (P29317 whole entry, the tested form may be a part): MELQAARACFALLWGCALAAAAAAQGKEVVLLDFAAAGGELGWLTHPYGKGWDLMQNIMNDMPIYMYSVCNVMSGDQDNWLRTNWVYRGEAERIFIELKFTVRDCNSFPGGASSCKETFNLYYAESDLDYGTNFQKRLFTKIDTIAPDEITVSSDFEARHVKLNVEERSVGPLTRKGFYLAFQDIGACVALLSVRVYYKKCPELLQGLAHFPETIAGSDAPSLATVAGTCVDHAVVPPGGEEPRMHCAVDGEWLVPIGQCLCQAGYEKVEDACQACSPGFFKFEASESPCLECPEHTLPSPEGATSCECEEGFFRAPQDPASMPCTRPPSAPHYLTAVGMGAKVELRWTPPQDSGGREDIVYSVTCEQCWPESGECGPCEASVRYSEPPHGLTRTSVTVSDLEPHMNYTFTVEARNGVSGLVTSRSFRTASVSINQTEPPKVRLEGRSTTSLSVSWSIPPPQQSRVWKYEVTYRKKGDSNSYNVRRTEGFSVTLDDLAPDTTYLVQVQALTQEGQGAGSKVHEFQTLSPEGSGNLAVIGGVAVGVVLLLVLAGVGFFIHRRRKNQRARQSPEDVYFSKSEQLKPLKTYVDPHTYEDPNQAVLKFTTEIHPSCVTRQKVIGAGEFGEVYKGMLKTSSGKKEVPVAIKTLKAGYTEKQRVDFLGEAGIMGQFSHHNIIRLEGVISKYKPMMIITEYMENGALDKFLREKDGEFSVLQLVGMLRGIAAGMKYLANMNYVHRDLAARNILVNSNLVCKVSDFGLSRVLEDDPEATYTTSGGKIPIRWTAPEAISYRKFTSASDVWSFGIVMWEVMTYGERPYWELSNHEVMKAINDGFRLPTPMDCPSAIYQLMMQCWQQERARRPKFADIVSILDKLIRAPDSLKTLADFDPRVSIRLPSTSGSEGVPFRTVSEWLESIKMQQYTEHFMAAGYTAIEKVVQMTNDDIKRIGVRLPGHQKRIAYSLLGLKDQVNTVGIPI
Sequence of Glycogen synthase kinase-3 beta (Homo sapiens) (P49841 whole entry, looked up, the tested form may be a part): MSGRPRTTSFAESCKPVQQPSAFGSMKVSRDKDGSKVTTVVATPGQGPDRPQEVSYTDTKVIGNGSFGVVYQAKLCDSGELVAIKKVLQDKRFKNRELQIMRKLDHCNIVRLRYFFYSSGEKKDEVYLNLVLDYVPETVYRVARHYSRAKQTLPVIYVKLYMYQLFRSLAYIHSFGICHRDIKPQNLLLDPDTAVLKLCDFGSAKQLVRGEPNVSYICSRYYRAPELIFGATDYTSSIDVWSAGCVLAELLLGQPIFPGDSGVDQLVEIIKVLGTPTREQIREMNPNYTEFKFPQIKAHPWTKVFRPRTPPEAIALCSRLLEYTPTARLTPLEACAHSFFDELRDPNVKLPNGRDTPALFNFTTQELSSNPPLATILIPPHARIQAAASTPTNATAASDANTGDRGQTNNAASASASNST
Sequence of Proto-oncogene tyrosine-protein kinase Src (Homo sapiens) (P12931 2-536 limits assumed): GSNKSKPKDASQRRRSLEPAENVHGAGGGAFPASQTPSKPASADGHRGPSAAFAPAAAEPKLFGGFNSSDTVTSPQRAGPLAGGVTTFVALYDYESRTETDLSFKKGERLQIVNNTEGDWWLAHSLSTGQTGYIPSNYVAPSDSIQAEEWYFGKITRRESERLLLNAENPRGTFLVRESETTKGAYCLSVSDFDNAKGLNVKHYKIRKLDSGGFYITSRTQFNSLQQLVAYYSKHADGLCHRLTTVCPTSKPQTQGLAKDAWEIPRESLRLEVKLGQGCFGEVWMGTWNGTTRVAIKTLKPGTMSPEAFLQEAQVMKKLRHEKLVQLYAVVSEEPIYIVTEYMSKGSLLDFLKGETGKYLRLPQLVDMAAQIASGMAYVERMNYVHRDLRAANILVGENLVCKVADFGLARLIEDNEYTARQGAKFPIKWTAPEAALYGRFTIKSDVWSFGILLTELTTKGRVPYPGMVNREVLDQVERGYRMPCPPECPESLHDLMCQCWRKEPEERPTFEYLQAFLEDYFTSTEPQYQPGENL
Sequence of Tyrosine-protein kinase BTK (Homo sapiens) (Q06187 whole entry): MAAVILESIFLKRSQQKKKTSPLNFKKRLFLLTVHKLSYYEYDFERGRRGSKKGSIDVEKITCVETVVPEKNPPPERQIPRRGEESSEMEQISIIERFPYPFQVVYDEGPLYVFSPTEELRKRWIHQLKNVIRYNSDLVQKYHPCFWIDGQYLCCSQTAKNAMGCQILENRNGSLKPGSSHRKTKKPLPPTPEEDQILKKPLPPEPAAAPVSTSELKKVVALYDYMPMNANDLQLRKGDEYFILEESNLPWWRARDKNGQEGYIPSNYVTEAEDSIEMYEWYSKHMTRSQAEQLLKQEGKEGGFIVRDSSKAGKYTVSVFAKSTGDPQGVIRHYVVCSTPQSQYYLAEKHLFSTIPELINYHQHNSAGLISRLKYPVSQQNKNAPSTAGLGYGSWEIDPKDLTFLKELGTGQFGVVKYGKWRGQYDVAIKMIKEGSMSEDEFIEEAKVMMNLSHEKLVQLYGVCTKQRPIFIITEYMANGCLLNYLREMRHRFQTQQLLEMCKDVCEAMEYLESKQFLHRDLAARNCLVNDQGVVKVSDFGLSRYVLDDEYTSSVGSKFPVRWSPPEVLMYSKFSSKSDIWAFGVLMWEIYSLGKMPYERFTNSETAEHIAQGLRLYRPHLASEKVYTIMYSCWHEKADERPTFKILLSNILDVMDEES
Sequence of Mitogen-activated protein kinase 1 (Homo sapiens) (P28482 whole entry): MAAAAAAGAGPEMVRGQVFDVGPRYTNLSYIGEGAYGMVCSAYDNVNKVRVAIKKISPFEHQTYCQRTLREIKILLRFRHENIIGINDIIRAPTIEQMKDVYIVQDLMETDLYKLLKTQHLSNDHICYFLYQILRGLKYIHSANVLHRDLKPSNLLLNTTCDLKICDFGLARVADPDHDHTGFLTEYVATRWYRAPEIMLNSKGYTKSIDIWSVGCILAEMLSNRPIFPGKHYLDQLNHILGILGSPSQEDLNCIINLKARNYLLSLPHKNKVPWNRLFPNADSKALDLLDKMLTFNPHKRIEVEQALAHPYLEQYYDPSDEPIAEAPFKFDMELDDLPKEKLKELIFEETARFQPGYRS
Sequence of Serine/threonine-protein kinase 26 (Homo sapiens) (Q9P289 2-416 limits assumed): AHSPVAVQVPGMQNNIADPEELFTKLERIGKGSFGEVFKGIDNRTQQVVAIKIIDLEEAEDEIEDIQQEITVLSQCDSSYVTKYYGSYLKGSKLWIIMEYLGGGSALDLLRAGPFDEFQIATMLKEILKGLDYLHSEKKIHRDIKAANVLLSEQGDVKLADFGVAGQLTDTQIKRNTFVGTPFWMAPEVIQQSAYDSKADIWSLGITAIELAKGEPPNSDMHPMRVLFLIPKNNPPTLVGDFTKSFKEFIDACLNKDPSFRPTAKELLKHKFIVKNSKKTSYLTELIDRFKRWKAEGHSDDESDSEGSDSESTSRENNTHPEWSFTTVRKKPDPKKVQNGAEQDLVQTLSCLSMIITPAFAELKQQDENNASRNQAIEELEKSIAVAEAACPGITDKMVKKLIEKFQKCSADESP
Sequence of Tyrosine-protein kinase ABL1 (Homo sapiens) (P00519 whole entry): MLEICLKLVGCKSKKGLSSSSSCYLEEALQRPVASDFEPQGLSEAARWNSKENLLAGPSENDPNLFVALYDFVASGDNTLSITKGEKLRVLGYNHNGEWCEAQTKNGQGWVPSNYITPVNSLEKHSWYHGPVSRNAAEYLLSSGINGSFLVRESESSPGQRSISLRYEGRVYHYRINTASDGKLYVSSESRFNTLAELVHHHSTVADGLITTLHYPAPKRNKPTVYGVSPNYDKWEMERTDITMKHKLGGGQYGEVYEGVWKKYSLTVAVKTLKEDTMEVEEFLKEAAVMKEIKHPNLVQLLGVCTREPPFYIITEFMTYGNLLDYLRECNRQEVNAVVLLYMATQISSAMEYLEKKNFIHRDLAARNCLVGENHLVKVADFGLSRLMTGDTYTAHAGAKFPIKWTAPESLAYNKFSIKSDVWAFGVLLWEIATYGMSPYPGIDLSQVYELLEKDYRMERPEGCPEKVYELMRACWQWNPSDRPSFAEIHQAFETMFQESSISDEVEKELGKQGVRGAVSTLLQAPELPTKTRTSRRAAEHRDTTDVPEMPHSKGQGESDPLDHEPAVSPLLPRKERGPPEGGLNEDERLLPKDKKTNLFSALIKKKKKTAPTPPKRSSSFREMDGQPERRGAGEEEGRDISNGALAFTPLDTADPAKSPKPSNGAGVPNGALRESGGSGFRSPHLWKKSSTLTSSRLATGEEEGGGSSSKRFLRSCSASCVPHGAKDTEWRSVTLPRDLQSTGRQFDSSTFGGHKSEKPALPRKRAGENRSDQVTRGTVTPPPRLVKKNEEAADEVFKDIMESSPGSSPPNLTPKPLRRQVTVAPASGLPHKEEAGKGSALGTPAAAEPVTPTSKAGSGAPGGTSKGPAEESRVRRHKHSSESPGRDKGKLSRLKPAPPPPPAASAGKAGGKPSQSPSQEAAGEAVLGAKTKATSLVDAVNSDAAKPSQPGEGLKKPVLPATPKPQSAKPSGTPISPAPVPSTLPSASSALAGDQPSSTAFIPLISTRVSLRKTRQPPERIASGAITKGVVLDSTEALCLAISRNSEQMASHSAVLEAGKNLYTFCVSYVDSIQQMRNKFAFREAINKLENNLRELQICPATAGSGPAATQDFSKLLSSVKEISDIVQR
Sequence of Mitogen-activated protein kinase 14 (Homo sapiens) (Q16539 whole entry): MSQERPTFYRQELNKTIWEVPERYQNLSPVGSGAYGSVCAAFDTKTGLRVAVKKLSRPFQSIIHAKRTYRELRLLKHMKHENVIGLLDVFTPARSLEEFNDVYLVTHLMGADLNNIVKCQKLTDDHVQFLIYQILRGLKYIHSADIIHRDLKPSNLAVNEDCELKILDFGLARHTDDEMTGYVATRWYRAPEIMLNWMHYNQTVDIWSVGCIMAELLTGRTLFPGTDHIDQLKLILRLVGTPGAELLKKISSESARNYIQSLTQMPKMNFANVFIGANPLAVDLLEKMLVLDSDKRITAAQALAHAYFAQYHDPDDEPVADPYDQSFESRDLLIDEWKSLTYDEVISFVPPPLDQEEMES

With `COc1ccc(S(C)(=O)=O)cc1C(=O)Nc1cccc(-c2nncn2C(C)C)n1`, the logD in data set [1] was determined as 1.3. Also, the inhibition in data set [2] is -4%; in data set [3], 0%; in [4], 4%; in data set [5], 1%; in [6], -3%; in [7] it was 0%. The inhibition in data set [8] is -1%; in [9], 2%; in data set [10] it was -4%; in data set [11] it was 12%; in data set [12] it was 6%; in data set [13] it was 10%. Further, the inhibition in data set [14] came to 6%; in data set [15], 3%; in data set [16], 7%; in data set [17], 14%; in data set [18], 2%; in [19], 1%. Also, the inhibition in data set [20] was 3%; in data set [21], -1%; in data set [22], 6%.
Consider `COc1ccc(S(N)(=O)=O)cc1C(=O)Nc1cccc(-c2nncn2C(C)C)n1`, for which the logD in data set [1] was in the range of 1.2 to 1.3. Further, the inhibition in data set [2] is -3%; in data set [3], -3%; in data set [4], 5%; in data set [5], -4%; in [6], -4%; in [7] it was 0%. The inhibition in data set [8] is 0%; in [9], -1%; in data set [10], -1%; in [11], 18%; in data set [12], 8%; in data set [13], 19%. Also, the inhibition in data set [14] came to 13%; in [15], 0%; in data set [16], 7%; in [17] it was 10%; in [18], 2%; in data set [19] it was 7%. Moreover, the inhibition in data set [20] is 4%; in [21], -1%; in data set [22] it was 8%.
In [1], `COc1cc(C)c(S(C)(=O)=O)cc1C(=O)Nc1cccc(-c2nncn2C(C)C)n1` returned a logD of 1.7. Besides, the inhibition in [2] is -6%; in [3], 5%; in data set [4], 2%; in data set [5] it was 2%; in data set [6] it was 0%; in data set [7], 0%. Besides, the inhibition is 3% in [8]; 0% in [9]; 7% in data set [10]; 20% in data set [11]; 2% in data set [12]; 1% in [13]. The inhibition in data set [14] was -1%; in data set [15] it was -1%; in [16], -6%; in data set [17] it was 14%; in data set [18] it was 5%; in data set [19], 11%. For the same molecule, the inhibition was -1% in data set [20], 10% in data set [21] and -1% in data set [22].
Take `COc1cc(C)c(C(N)=O)cc1C(=O)Nc1cccc(-c2nncn2C(C)C)n1`: the logD in data set [1] was determined as 1.6. Moreover, the inhibition was 16% in data set [2]; -4% in data set [3]; 57% in data set [4]; 17% in [5]; -3% in data set [6]; 1% in data set [7]. Also, the inhibition was 7% in data set [8]; -2% in data set [9]; 57% in data set [10]; 85% in data set [11]; 20% in data set [12]; 7% in [13]. The inhibition stood at 0% in data set [14]; 5% in [15]; 11% in data set [16]; 59% in data set [17]; 0% in [18]; 5% in [19]. For the same molecule, the values for the inhibition in data set [20], in data set [21] and in data set [22] were 8%, 40% and 9%, respectively.
For `COc1cc(C)c(S(N)(=O)=O)cc1C(=O)Nc1cccc(-c2nncn2C(C)C)n1`, the logD in data set [1] worked out at 1.6. The inhibition is 4% in data set [2]; 0% in data set [3]; 5% in data set [4]; 8% in [5]; 6% in data set [6]; -1% in [7]. Further, the inhibition in [8] is 6%; in [9], -2%; in [10], 8%; in data set [11] it was 44%; in data set [12], 3%; in data set [13], 4%. Also, the inhibition in data set [14] was 7%; in data set [15], -1%; in data set [16], -6%; in [17] it was 17%; in [18], 3%; in data set [19], -3%. In addition, the inhibition in data set [20] was determined as 1%; in data set [21], 13%; in data set [22] it was 10%.
Take `COc1ccc(C(N)=O)cc1C(=O)Nc1cccc(-c2nncn2C(C)C)n1`: in [1], the logD worked out at 1.5. For the same molecule, the inhibition is 16% in data set [2]; -5% in data set [3]; 33% in data set [4]; 34% in data set [5]; 2% in data set [6]; -1% in data set [7]. In addition, the inhibition in data set [8] turned out to be 0%; in data set [9], 6%; in [10], 59%; in data set [11], 18%; in data set [12], 19%; in data set [13], 4%. In addition, the inhibition in [14] is 10%; in data set [15], 0%; in [16], 5%; in [17], 35%; in data set [18] it was -1%; in [19], 11%. In addition, the inhibition in [20] turned out to be 7%; in data set [21], 0%; in [22], 20%.

The values are drawn from ChEMBL document CHEMBL4251655 (Eur J Med Chem, 2018).
